Laboratory results reported in article PMC7686291 (Psychopharmacology, 2020).
Counter-ions that a name gives are not always drawn.

Tests used:
[1] = test system: extracellular 5-HT in nucleus accumbens; experiment: In vivo microdialysis in nucleus accumbens, dialysate 5-HT; set-up: species or system rat; conditions: male rats
Outline: (§1)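 Male Sprague-Dawley rats (300–400 g) were fitted with a jugular catheter and a nucleus accumbens guide cannula under pentobarbital (60 mg/kg i.p.), with ≥1 week recovery. Probes (2×0.5 mm) were perfused with Ringers' at 0.6 μL/min overnight. 20-min dialysates were assayed by microbore HPLC-ECD. After three stable baselines: i.v. dose at time zero, threefold higher dose at 60 min. Saline 1 mL/kg controls; n = 7/group; % baseline; dose × time ANOVA, Bonferroni.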

[2] = target: dopamine transporters (DAT) (Rattus norvegicus, UniProt P23977); experiment: Transporter release assay, [3H]MPP+ via DAT, rat brain synaptosomes; assay type: biochemical; conditions: for Emax: read-out: DAT release %Emax; for Times more potent than MDA at DAT release / Times more potent than MDMA at DAT release: ratio of EC50 values, synaptosomes; for DAT release %Emax: % of maximal release defined with 10 μM tyramine
dopamine transporters (DAT), sequence (P23977 whole entry): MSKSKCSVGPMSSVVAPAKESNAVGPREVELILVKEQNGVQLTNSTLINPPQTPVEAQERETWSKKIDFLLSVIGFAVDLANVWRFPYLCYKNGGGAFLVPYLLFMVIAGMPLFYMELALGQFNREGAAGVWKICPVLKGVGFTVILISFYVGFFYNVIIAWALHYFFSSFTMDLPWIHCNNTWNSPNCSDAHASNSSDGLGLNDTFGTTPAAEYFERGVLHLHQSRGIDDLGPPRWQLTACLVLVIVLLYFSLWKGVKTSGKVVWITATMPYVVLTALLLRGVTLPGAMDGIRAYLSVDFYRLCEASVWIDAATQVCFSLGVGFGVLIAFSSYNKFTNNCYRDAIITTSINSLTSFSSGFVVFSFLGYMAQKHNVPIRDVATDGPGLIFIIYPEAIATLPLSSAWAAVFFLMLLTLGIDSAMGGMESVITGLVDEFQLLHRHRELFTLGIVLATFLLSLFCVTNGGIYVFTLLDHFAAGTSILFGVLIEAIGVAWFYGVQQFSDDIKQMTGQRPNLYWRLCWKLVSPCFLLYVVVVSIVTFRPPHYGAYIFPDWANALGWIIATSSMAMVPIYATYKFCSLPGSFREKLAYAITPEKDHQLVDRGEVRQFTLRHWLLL
Outline: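 Striatal synaptosomes from male Sprague-Dawley rats, prepared in 10% sucrose containing 1 μM reserpine; no unlabeled blockers added. Loaded 1 h to steady state with 9 nM [3H]MPP+ in Krebs-phosphate buffer; test compound at various concentrations added for 30 min. Ended by rapid vacuum filtration and scintillation counting of filter-bound radioactivity. EC50 by non-linear regression; efficacy relative to maximal release by 10 μM tyramine.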

conscious male rats = experiment: Horizontal ambulation; assay type: in vivo, rat; conditions: for Duration of behavioral activation (forward ambulation) post-injection: i.v.
Outline: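 Conscious, tethered male Sprague-Dawley rats (300–400 g) with jugular catheters were placed overnight in photobeam arenas during accumbens microdialysis. Horizontal-plane movement was counted in 20-min bins over 120 min. Two i.v. injections: first dose at time zero, threefold higher dose 60 min later. Saline (1 mL/kg) controls; n = 7/group. Data normalized to three preinjection bins; dose × time ANOVA versus saline with Bonferroni tests.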

[3] = target: norepinephrine transporters (NET) (Rattus norvegicus, UniProt Q63380); experiment: Transporter release assay, [3H]MPP+ via NET, rat brain synaptosomes; assay type: biochemical; conditions: for Emax: read-out: NET release %Emax; for Times more potent than MDA at NET release / Times more potent than MDMA at NET release: ratio of EC50 values, synaptosomes; for NET release %Emax: % of maximal release defined with 10 μM tyramine
norepinephrine transporters (NET), sequence (Q63380 1-617): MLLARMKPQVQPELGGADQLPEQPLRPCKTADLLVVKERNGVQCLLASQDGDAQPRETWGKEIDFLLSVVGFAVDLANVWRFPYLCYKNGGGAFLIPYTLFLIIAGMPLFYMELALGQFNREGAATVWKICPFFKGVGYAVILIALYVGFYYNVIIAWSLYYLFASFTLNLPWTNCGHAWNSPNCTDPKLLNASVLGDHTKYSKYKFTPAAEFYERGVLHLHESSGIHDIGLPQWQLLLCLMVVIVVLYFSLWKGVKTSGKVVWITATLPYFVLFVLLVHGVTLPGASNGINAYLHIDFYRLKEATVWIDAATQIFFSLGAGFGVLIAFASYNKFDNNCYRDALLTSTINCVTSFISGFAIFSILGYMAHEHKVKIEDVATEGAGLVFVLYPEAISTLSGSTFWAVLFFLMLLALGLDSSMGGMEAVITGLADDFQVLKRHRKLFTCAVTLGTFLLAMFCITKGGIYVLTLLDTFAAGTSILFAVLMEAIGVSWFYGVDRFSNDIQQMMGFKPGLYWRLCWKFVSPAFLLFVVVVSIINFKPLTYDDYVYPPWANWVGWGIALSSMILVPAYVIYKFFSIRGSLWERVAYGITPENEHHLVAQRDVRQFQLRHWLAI
Outline: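 Male Sprague-Dawley rat whole brain minus striatum and cerebellum gave synaptosomes in 10% sucrose with 1 μM reserpine, 100 nM GBR12935 and citalopram. After 1 h preloading with 9 nM [3H]MPP+ in Krebs-phosphate buffer, incubated 30 min with varied test compound concentrations. Filtration, then scintillation counting of retained radioactivity. EC50 from non-linear regression; efficacy as % of 10 μM tyramine release.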

[4] = target: serotonin transporters (SERT) (Rattus norvegicus, UniProt P31652); experiment: Transporter release assay, [3H]5-HT via SERT, rat brain synaptosomes; assay type: biochemical; conditions: for Emax: read-out: SERT release %Emax; for SERT release %Emax: % of maximal release defined with 100 μM tyramine
serotonin transporters (SERT), sequence (P31652 whole entry): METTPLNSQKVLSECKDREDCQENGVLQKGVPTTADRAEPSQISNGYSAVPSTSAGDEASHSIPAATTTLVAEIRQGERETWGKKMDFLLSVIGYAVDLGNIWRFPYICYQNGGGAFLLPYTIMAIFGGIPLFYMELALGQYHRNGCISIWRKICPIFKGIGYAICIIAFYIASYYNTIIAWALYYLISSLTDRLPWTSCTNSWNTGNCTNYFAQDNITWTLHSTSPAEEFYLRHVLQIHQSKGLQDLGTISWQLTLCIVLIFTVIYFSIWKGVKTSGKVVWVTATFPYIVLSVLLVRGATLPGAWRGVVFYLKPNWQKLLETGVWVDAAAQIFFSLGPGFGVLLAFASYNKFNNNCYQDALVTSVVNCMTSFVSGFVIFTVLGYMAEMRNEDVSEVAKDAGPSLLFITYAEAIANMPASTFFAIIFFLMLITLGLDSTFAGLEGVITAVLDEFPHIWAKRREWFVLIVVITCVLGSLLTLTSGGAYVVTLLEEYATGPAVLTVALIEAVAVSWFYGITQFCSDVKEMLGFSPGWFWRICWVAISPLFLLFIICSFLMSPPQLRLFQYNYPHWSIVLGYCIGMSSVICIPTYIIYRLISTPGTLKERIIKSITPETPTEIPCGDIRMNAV
Outline: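 Synaptosomes from whole brain minus striatum and cerebellum of male Sprague-Dawley rats, made in 10% sucrose with 1 μM reserpine plus 100 nM GBR12935 and nomifensine. Preloaded 1 h to steady state with 5 nM [3H]5-HT in Krebs-phosphate buffer, then incubated 5 min with test compound at various concentrations. Stopped by vacuum filtration; retained label counted by scintillation. EC50 from non-linear regression; efficacy as % of release by 100 μM tyramine.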

[5] = test system: human transporters (DAT, SERT); conditions: cited from earlier work; for DAT/SERT ratio in transfected cells: ref Luethi et al. 2019; for DAT/SERT ratio from uptake inhibition potencies: transfected HEK cells, human transporters, ref Rickli et al. 2015
rats = rats trained with MDMA 1.5 mg/kg i.p., ref Dolan et al. (2017), cited from earlier work
[6] = test system: dialysate dopamine in corpus striatum; conditions: oral 0.08 mmol/kg (~17 mg/kg), male CD-1 mice, ref Fuwa et al. 2016; cited from earlier work
[7] = test system: dialysate 5-HT in corpus striatum; conditions: ref Fuwa et al. 2016, cited from earlier work
mice = conditions: ref Dolan et al. (2017), cited from earlier work
[8] = test system: extracellular dopamine in nucleus accumbens; experiment: In vivo microdialysis in nucleus accumbens, dialysate dopamine; set-up: species or system rat; conditions: male rats; for Peak increase of dialysate dopamine above baseline: 1.0 mg/kg i.v. given 60 min after 0.3 mg/kg
Outline: as §1

[9] = 3 mg/kg i.v. given 60 min after 1 mg/kg
[10] = 1.0 mg/kg i.v. given 60 min after 0.3 mg/kg
[11] = ratio of EC50 values, synaptosomes

SMILES	EC50 [2] [nM]	Emax [2] [%]	Duration of behavioral activation (forward ambulation) post-injection (conscious male rats)	EC50 [3] [nM]	Emax [3] [%]	EC50 [4] [nM]	Emax [4] [%]	DAT/SERT ratio in transfected cells [5]	Peak effect on dialysate 5-HT above baseline [1, 10] [fold]	Times more potent than MDA at DAT release [2] [fold]	Peak effect on ambulation above baseline (conscious male rats; [10]) [fold]	Times more potent than MDA at NET release [3]	Times more potent than MDA at SERT release [4, 11] [fold]	Peak increase of dialysate dopamine above baseline [8] [fold]	DAT/SERT ratio from uptake inhibition potencies [5]	DAT release %Emax [2] [%]	Times more potent than MDMA at DAT release [2]	NET release %Emax [3] [%]	Times more potent than MDMA at NET release [3] [times]	SERT release %Emax [4] [%]	further results
CC(N)Cc1ccc2c(c1)OCO2 (racemic) [MDA, (±)-3,4-Methylenedioxyamphetamine HCl, reference compound]	106 ± 7	104	at least 2 h	47 ± 7	91	162 ± 28	109	0.25	–	–	–	–	–	–	–	–	–	–	–	–	Peak effect on dialysate 5-HT above baseline ([1]; 1 mg/kg i.v., first dose): 4.6 fold; Peak effect on dialysate 5-HT above baseline [1, 9]: 11.2 fold; Fold less potent than 5-APB and 6-APB at increasing dialysate 5-HT ([1]; in vivo microdialysis, i.v.): 3 fold; Effect on locomotion vs saline (post hoc analysis) (conscious male rats; 1 mg/kg i.v., first dose): did not significantly increase locomotion; Peak effect on ambulation above baseline (conscious male rats; [9]): 30 fold; Ambulation above baseline at the 120 min point (conscious male rats; 60 min after 3 mg/kg i.v.): about 18 fold
CNC(C)Cc1ccc2c(c1)OCO2 (racemic) [MDMA, (±)-3,4-methylenedioxymethamphetamine HCl, reference compound]	120 ± 8	101	–	90 ± 13	99	85 ± 16	104	0.12	–	–	–	–	–	–	–	–	–	–	–	–	–
CC(N)Cc1ccc2occc2c1 (stereo not shown) [5-APB, 1-(1-Benzofuran-5-yl)propan-2-amine]	31 ± 3	103	at least 2 h	21 ± 4	103	19 ± 2	104	–	17.7	3.4	21	2–3 times	8.5	6.7	0.05	–	–	–	–	–	Increase of dialysate 5-HT ([1]; 20 min after 0.3 mg/kg i.v.): 5.7 fold; Dialysate 5-HT above baseline at the 120 min point ([1]; 120 min point, 60 min after 1.0 mg/kg i.v.): 11.3 fold; Ambulation above baseline at the 120 min point (conscious male rats; 60 min after 1.0 mg/kg i.v.): 14.0 fold; ED50 to substitute for the MDMA stimulus cue (rats; i.p.): 0.27 mg/kg; Substitution for the discriminative stimulus effects of MDMA (rats): fully substitutes; Increase in dialysate dopamine [6]: 8 fold; Increase in dialysate 5-HT ([7]; oral 0.08 mmol/kg (~17 mg/kg), corpus striatum, male CD-1 mice): 23 fold; Time the rise in extracellular 5-HT was maintained post-injection ([7]; oral 0.08 mmol/kg, mice): up to 3 h; Times more potent than 5-MAPB at SERT release [4, 11]: 3.4 times; ED50 for increase of forward locomotion (mice; i.p.): 3.27 mg/kg; Potency to stimulate activity, fold greater than that of MDMA (mice; Gatch et al. 2019): at least 3 fold; Effect on dialysate dopamine vs saline (post hoc test) ([8]; 0.3 mg/kg i.v.): failed to significantly increase dopamine levels
CNC(C)Cc1ccc2occc2c1 (stereo not shown) [5-MAPB]	–	–	–	–	–	–	–	–	–	–	–	–	–	–	–	103	at least 3 times	99	≥ 3.75	103	Times more potent than MDMA at SERT release [4, 11]: up to 2.5 times
CC(N)Cc1ccc2ccoc2c1 (stereo not shown) [6-APB, 1-(1-benzofuran-6-yl)propan-2-amine]	10 ± 1	101	at least 2 h	14 ± 2	98	36 ± 5	100	–	16	10	24	2–3 times	4.5	8.4	0.29	–	–	–	–	–	Effect on locomotion vs saline (post hoc analysis) (conscious male rats; 0.3 mg/kg i.v.): failed to result in significant increases in locomotion; Increase of dialysate dopamine ([8]; 20 min after 0.3 mg/kg i.v.): 2.6 fold; Increase of dialysate dopamine ([8]; 40 min after 0.3 mg/kg i.v.): 3.3 fold
CNC(C)Cc1ccc2ccoc2c1 (stereo not shown) [6-MAPB]	–	–	–	–	–	–	–	–	–	–	–	–	–	–	–	106	at least 3 times	100	≥ 3.75	106	Times more potent than MDMA at SERT release [4, 11]: up to 2.5 times
